pIC50: −log10 of the molar value. Active and inactive are the calls of the source.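 How the source made its calls: active means inhibition of 30% or more at any tested concentration; inactive means the rest.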
Biological target: Aminopeptidase N (Plasmodium falciparum (isolate 3D7)) (UniProt O96935)
Assay: PfM1AAP inhibitors, counter-screen enzyme, dose response, counter-screen for PfM18AAP inhibitor project, biochemical, QFRET fluorogenic substrate, set 3 (AID 624176)
Conditions: recombinant PfM1AAP, H-Leu-NHMec fluorogenic cleavage; for inhibition: at 100 µM (top of the series)
Outline: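 Test system: purified recombinant Plasmodium falciparum M1 alanyl aminopeptidase (PfM1AAP); quantity: PfM1AAP at 5 µg/mL final; signal: fluorescence of released NHMec, excitation 370 nm, emission 460 nm; measure: IC50 from constrained four-parameter fit; doses: 10-point twofold series from 100 µM; timing: reaction 90 min, room temperature; also added: H-Leu-NHMec substrate, 0.1 mM; replication: triplicate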

Aminopeptidase N (Plasmodium falciparum (isolate 3D7)), sequence (O96935 whole entry, looked up): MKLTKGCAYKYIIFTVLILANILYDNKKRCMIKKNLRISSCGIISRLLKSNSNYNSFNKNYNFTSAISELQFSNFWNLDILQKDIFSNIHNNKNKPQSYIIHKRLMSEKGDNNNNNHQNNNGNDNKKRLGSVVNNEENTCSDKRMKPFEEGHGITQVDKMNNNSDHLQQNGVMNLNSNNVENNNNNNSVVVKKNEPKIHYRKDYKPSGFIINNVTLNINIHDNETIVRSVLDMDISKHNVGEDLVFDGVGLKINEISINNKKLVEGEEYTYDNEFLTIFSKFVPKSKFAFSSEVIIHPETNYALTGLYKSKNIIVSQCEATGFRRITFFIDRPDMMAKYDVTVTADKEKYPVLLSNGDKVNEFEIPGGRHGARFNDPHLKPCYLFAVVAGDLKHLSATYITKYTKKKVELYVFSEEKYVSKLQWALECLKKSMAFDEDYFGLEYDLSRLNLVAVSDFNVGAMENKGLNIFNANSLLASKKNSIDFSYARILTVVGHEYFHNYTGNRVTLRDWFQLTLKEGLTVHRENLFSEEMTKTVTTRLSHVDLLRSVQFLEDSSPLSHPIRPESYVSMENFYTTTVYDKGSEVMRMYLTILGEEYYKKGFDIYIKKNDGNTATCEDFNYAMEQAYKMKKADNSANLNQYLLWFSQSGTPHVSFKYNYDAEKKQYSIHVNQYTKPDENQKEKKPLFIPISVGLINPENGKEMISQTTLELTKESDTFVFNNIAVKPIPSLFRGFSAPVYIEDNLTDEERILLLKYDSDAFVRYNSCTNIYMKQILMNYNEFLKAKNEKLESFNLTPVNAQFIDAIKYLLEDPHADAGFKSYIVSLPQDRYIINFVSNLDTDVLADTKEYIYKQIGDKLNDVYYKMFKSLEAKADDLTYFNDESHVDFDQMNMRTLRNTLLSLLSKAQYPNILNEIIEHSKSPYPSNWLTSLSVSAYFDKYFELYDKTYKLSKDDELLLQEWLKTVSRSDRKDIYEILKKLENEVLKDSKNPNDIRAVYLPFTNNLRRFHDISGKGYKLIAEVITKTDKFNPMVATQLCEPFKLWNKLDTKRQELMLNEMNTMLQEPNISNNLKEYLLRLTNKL

SMILES | inhibition | pIC50
CCN(CCc1ccc(OC)c(OC)c1)c1c2ccccc2nc2ccccc12 | inactive | –
COc1cc(Br)c(CCNc2c3c(nc4ccccc24)CCCC3)cc1OC | inactive | –
COc1ccc(CCNc2cc(C)nc3ccccc23)cc1OC | inactive | –
COc1ccc(CCN(C)c2cc(C)nc3ccccc23)cc1OC | inactive | –
CN(CCc1ccc(O)c(O)c1)c1ncnc2ccccc12 | – | 4.21
COc1ccc(C2CCN(c3ccnc4ccccc34)CC2)cc1OC | inactive | –
COc1cc(Br)c(CCNc2c3ccccc3nc3ccccc23)cc1OC | inactive | –
COc1ccc(CCN(C)c2ccnc3c(C)cccc23)cc1OC | inactive | –
Oc1cccc(CCNc2ccnc3ccccc23)c1O | – | 4.25
COc1cc(Br)c(CCNc2ccnc3ccccc23)cc1OC | inactive | –
COc1ccc(CCN(C)c2ccnc3c(F)cccc23)cc1OC | inactive | –
COc1ccc(CCNc2c3c(nc4ccc(C)cc24)CCCC3)cc1OC | inactive | –
COc1ccc(CCNc2ncnc3ccccc23)cc1OC | inactive | –
CN(CCc1ccc(O)c(O)c1)c1ccnc2c(F)cccc12 | – | 4.08
COc1ccc(CCCNc2c3c(nc4ccccc24)CCCC3)cc1OC | inactive | –
COc1ccc(CCNc2ccnc3c(F)cccc23)cc1OC | inactive | –
COc1ccc(C2CCN(c3ccnc4ccccc34)C2)cc1OC (stereo not given) | inactive | –
CCOc1ccc2nccc(NCCc3ccc(OC)c(OC)c3)c2c1 | inactive | –

SMILES | inhibition | pIC50
Clc1c2c(nc3ccccc13)CCCC2 | inactive | –
COc1ccc(CCNC(=O)c2cc(C)ccc2N)cc1OC | inactive | –
Oc1ccc(C2CCN(c3ccnc4ccccc34)CC2)cc1O | – | 4.13
Oc1ccc(C2CCN(c3ccnc4ccccc34)C2)cc1O (stereo not given) | – | 4.33
CCN(CCc1ccc(O)c(O)c1)c1c2ccccc2nc2ccccc12 | – | 4.00
COc1ccc(CCNc2ccnc3cc(Cl)ccc23)cc1OC | inactive | –
CCOc1ccc2nccc(N(C)CCc3ccc(OC)c(OC)c3)c2c1 | inactive | –
COc1ccc(CCCN(C)c2c3ccccc3nc3ccccc23)cc1OC | inactive | –
CN(CCc1ccc(O)c(O)c1)c1ccnc2cc(Cl)ccc12 | – | 4.12
COc1ccc(CCNc2ccnc3c(C)cccc23)cc1OC | inactive | –
Oc1ccc(CCNc2ccnc3cc(Cl)ccc23)cc1O | – | 4.13
Cc1cccc2c(NCCc3ccc(O)c(O)c3)ccnc12 | – | 3.98
Cc1cc(N(C)CCc2ccc(O)c(O)c2)c2ccccc2n1 | – | 4.00
COc1ccc(CCN(C)c2ccnc3cc(Cl)ccc23)cc1OC | inactive | –
Nc1c2ccccc2nc2ccccc12 | inactive | –
COc1ccc(CCN(C)c2c3ccccc3nc3ccccc23)cc1OC | inactive | –
COc1ccc(CCN(C)c2ncnc3ccccc23)cc1OC | inactive | –

— PubChem BioAssay AID624176 (Southern Research Specialized Biocontainment Screening …, 2012)
